Measurements: ChEMBL document CHEMBL4706728, “Discovery of a Highly Selective and Potent TRPC3 Inhibitor with High Metabolic Stability and Low Toxicity” (ACS Med Chem Lett, 2021)
The source made the active and inactive calls. The rule behind the calls is not given here.

What was measured:
[1] = Metabolic stability in rat liver microsomes assessed as half life at […] measured up to 240 mins in presence of NADPH regeneration system by LC-MS analysis; assay type: ADME, Microsome
[2] = Metabolic stability in mouse liver microsomes assessed as half life at […] measured up to 240 mins in presence of NADPH regeneration system by LC-MS analysis; assay type: ADME, Microsome
[3] = biological target: T1, Short transient receptor potential channel 6 (Mus musculus) (UniProt Q61143); experiment: Inhibition of mouse TRPC6 expressed in HEK293 cells assessed as inhibition of GSK170-induced current at 10 uM by whole cell patch-clamp method; assay type: cell-based
T1 sequence (whole entry): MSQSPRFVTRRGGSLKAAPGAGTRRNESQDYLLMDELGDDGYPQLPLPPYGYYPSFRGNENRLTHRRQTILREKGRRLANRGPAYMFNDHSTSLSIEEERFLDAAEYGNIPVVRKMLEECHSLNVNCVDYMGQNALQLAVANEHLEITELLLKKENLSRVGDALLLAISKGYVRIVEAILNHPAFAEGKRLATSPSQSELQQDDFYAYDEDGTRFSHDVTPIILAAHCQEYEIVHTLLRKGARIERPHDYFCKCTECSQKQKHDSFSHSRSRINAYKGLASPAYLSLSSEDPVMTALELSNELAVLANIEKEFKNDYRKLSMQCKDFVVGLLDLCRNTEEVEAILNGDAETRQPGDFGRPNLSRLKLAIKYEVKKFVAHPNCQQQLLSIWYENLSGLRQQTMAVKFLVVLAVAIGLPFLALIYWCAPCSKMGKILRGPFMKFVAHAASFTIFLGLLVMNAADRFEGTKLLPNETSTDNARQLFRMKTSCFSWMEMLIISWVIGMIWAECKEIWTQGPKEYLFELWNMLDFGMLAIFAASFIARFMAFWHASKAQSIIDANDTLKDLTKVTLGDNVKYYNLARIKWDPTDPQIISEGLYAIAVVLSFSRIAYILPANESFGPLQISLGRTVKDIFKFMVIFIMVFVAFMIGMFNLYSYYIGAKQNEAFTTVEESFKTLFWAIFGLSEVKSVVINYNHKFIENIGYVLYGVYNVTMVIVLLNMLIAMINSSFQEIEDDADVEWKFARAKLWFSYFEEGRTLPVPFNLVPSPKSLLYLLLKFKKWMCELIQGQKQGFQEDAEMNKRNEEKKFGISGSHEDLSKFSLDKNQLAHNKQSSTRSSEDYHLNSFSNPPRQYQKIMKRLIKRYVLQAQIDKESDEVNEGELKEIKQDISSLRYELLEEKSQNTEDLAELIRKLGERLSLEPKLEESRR
In short: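 TRP channels overexpressed in HEK293 cells (hTRPA1, rTRPV1, rTRPV4, mouse TRPC6, hTRPC7, hTRPM8). Whole-cell patch clamp with Ca2+-free solutions to avoid desensitization. Channels fully activated with high concentrations of their agonists (AITC for TRPA1, capsaicin for TRPV1, GSK1016790A for TRPV4), then 10 μM test compound perfused with agonist. Result expressed as percentage of peak current blocked; mean ± SD.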

Hippocampal neurone = experiment: Neuroprotective activity in Sprague-Dawley rat primary hippocampal neurons assessed as reduction in Abeta-induced dendrites damage at 0.25 to 1 uM incubated for 16 hrs by MAP2 staining based assay; assay type: functional, tissue-based; details: dose 0.25-1 µM
In short: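 Primary hippocampal neurons from E17 rat embryos, used at 14 DIV. Treated for 16 h with naturally secreted Aβ-containing 7PA2 conditioned medium (CHO medium as control), alone or with test compound at several concentrations. Neurons then immunostained for MAP2 with DAPI, and dendritic length quantified.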

[4] = Toxicity in NSG/ICR mouse assessed as survival at 200 mg/kg, ip administered once daily for 5 days; assay type: organism-based; details: in vivo, 200 mg/kg, 120 h, dose 200 mg/kg/day, time 5 day
In short: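 Mice (n = 5 per group) dosed at 200 mg/kg by intraperitoneal injection once daily for 5 consecutive days. Survival monitored. Body weight expressed as mean percent change ± SD relative to weight at the start of treatment (day 0), with 15% weight loss as the reference line.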

[5] = biological target: T2, Short transient receptor potential channel 3 (Homo sapiens) (UniProt Q13507); experiment: Inhibition of human TRPC3 expressed in HEK293 cells assessed as inhibition of OAG-induced current at 0.001 to 10 uM by whole cell patch-clamp method; assay type: cell-based; details: dose 0.001-10 µM
T2 sequence (whole entry): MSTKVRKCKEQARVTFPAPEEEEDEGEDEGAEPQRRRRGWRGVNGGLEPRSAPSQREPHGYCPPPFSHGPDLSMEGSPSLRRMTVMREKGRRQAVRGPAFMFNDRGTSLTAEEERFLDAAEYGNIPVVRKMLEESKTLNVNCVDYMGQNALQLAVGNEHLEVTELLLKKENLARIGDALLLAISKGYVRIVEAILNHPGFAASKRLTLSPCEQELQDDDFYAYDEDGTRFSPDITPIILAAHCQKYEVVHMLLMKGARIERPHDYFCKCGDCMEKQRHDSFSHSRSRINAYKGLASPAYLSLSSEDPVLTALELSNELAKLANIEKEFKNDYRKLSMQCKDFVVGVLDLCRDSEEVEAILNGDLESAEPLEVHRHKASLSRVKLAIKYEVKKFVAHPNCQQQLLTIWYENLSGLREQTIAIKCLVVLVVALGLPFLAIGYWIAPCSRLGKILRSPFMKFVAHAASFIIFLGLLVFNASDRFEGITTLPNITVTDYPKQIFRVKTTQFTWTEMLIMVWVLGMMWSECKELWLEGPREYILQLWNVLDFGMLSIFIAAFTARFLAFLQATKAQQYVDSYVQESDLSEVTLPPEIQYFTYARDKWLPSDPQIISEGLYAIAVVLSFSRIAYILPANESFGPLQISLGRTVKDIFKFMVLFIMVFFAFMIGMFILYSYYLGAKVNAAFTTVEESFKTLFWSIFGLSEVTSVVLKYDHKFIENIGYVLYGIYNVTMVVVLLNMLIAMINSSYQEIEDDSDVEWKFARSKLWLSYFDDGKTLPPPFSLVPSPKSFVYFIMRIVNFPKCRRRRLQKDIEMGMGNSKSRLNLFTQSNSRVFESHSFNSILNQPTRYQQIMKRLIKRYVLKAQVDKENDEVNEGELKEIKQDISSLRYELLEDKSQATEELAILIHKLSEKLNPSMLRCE
In short: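 Whole-cell recordings of hTRPC3 expressed in HEK293 cells, channel activated by 1-oleoyl-2-acetyl-sn-glycerol (membrane-permeable diacylglycerol analogue) instead of GSK1702934A. Inhibitor at a range of concentrations co-perfused with agonist to build a dose–response profile.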

CCNC(=O)c1cnn(-c2ccc(-n3ccc(Cl)c(Cl)c3=O)cc2)c1C(F)(F)F
half-life [1]: > 4 h
half-life [2]: > 4 h
inhibition [3]: 39%
Activity (Hippocampal neurone): Active
Activity [4]: Non-Toxic
inhibition [5]: Active
